Measured values published in ChEMBL document CHEMBL1150285, “Combination of non-natural D-amino acid derivatives and allophenylnorstatine-dimethylthioproline scaffold in HIV protease inhibitors have high efficacy in mutant HIV” (J Med Chem, 2008).

Experiments:
[1] = Selectivity index, ratio of CC50 for human MT4 cells to EC50 for HIV1 3B
[2] = tested on: Human immunodeficiency virus 1; test: microbe, parasite or virus in culture; assay type: functional, organism-based; conditions: Human immunodeficiency virus 1, NL432
[3] = tested on: Human immunodeficiency virus 1; test: Antiviral activity against HIV1 3B in presence of 10% fetal calf serum and alpha1 acid glycoprotein; assay type: functional, organism-based; conditions: Human immunodeficiency virus 1, 3B
[4] = target: Protease (Human immunodeficiency virus 1) (UniProt Q9YQ12); conditions: at 1 nM
Chain of Protease (Human immunodeficiency virus 1) (Q9YQ12 as listed by the source): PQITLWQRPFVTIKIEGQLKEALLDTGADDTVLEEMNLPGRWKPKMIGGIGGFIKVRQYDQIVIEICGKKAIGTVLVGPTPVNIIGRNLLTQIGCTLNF

[5] = Cytotoxicity against human MT4 cells by MTT assay; assay type: cell-based
[6] = tested on: Human immunodeficiency virus 1; test: Ratio of EC50 for nelfinavir-resistant HIV1 NL432 to EC50 for wild-type HIV1 NL432; assay type: functional
[7] = tested on: Human immunodeficiency virus 1; test: Antiviral activity against wild type HIV1 NL432; assay type: functional, organism-based; conditions: Human immunodeficiency virus 1, NL432
[8] = tested on: Human immunodeficiency virus 1; test: Antiviral activity against HIV1 3B in presence of 10% fetal calf serum; assay type: functional, organism-based; conditions: Human immunodeficiency virus 1, 3B
[9] = tested on: Human immunodeficiency virus 1; test: microbe, parasite or virus in culture; assay type: functional, organism-based; conditions: Human immunodeficiency virus 1, NL432; remark: listed apart in the source
[10] = tested on: Human immunodeficiency virus 1; test: Antiviral activity against nelfinavir-resistant HIV1 NL432; assay type: functional, organism-based; conditions: Human immunodeficiency virus 1, NL432
[11] = tested on: Human immunodeficiency virus 1; test: Antiviral activity against HIV1 3B in human MT4 cells assessed as inhibition of viral-induced cytopathic effect by MTT method; assay type: functional, organism-based; conditions: Human immunodeficiency virus 1, 3B
Protease = Protease (Human immunodeficiency virus 1, UniProt Q9YQ12); test: Inhibition of HIV1 protease
Chain of Protease (Q9YQ12 whole entry): as the sequence (Q9YQ12 as listed by the source) above
In short: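 HIV-1 protease (2 µg/mL stock in pH 5.5 acetate buffer) was mixed with test compound (10 nM solution in DMSO) in MES-NaOH buffer, pH 5.5, containing DTT, EDTA and NaCl. The mixture was preincubated 5 min at 37 °C, then started with substrate H-Lys-Ala-Arg-Val-Tyr*Phe(p-NO₂)-Glu-Ala-Nle-NH₂. After 60 min at 37 °C, the reaction was stopped with 1N HCl.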

| Structure (SMILES) | selectivity ratio ([1]; MT4 cells) | EC50 [2] [nM] | EC50 [3] [nM] | inhibition [4] [%] | CC50 [5] [nM] | Ratio EC50 [6] | EC50 [7] [nM] | EC50 [8] [nM] | EC50 [9] [nM] | EC50 [10] [nM] | EC50 [11] [nM] | IC50 (Protease) [nM] | selectivity ratio ([1]; mt4) |
| --- | --- | --- | --- | --- | --- | --- | --- | --- | --- | --- | --- | --- | --- |
| Cc1ccc(CSC[C@@H](NS(C)(=O)=O)C(=O)N[C@@H](Cc2ccccc2)[C@H](O)C(=O)N2CSC(C)(C)[C@H]2C(=O)NCc2ccccc2C)cc1 | 520 | 43 | 110 | 58 | 8900 | 0.09 | 17 | 14 | 58 | 1.5 | 17 |  |  |
| CC(=O)N[C@H](CSCc1ccc(C)cc1)C(=O)N[C@@H](Cc1ccccc1)[C@H](O)C(=O)N1CSC(C)(C)[C@H]1C(=O)NCc1ccccc1C | 730 | 27 | 84 | 76 | 8800 | 0.16 | 22 | 12 | 41 | 3.6 | 12 |  |  |
| Cc1ccccc1CNC(=O)[C@H]1N(C(=O)[C@@H](O)[C@H](Cc2ccccc2)NC(=O)[C@@H](CS(=O)(=O)c2cccc3ccccc23)NS(C)(=O)=O)CSC1(C)C | 310 |  |  | 97 | 19000 |  |  |  |  |  | 61 | 0.083 |  |
| CC(=O)N[C@H](CSc1cccc2ccccc12)C(=O)N[C@@H](Cc1ccccc1)[C@H](O)C(=O)N1CSC(C)(C)[C@H]1C(=O)NCc1ccccc1C | 470 | 52 | 401 | 68 | 8000 | 0.32 | 20 | 14 | 70 | 6.3 | 17 |  |  |
| CSC[C@H](NC(=O)COc1cccc2cnccc12)C(=O)N[C@@H](Cc1ccccc1)[C@H](O)C(=O)N1CSC[C@H]1C(=O)NC(C)(C)C |  | 237 | 529 | 40 |  | 2.3 | 36 |  | 201 | 84 |  |  | > 1400 |
| Cc1ccccc1CNC(=O)[C@H]1N(C(=O)[C@@H](O)[C@H](Cc2ccccc2)NC(=O)[C@@H](CSCc2ccccc2)NS(C)(=O)=O)CSC1(C)C | 580 | 55 | 88 | 66 | 9800 | 0.09 | 20 | 18 | 63 | 1.8 | 17 |  |  |
| CC(=O)N[C@H](CCc1ccccc1)C(=O)N[C@@H](Cc1ccccc1)[C@H](O)C(=O)N1CSC(C)(C)[C@H]1C(=O)NCc1ccccc1C | > 610 | 132 | 155 | 45 | > 31000 | 0.23 | 78 | 25 | 101 | 18 | 51 |  |  |
| Cc1ccccc1CNC(=O)[C@H]1N(C(=O)[C@@H](O)[C@H](Cc2ccccc2)NC(=O)[C@@H](CSc2ccc3ccccc3c2)NS(C)(=O)=O)CSC1(C)C | 470 | 23 | 88 | 67 | 6100 | 0.05 | 17 | 8 | 31 | 0.8 | 13 |  |  |
| CC(=O)N[C@H](CS(=O)(=O)c1ccc(Cl)cc1)C(=O)N[C@@H](Cc1ccccc1)[C@H](O)C(=O)N1CSC(C)(C)[C@H]1C(=O)NCc1ccccc1C | 380 | 19 | 1270 | 80 | 18000 | 0.11 | 88 | 27 | 44 | 9.6 | 47 | 0.22 |  |
| COc1ccc(CSC[C@@H](NC(C)=O)C(=O)N[C@@H](Cc2ccccc2)[C@H](O)C(=O)N2CSC(C)(C)[C@H]2C(=O)NCc2ccccc2C)cc1 | 1300 |  | 89 | 87 |  | 0.14 |  |  |  |  |  | 0.18 |  |
| Cc1ccccc1CNC(=O)[C@H]1N(C(=O)[C@@H](O)[C@H](Cc2ccccc2)NC(=O)[C@@H](CSc2cccc3ccccc23)NS(C)(=O)=O)CSC1(C)C | 690 | 13 | 347 | 74 | 4400 | 0.07 | 9.3 | 4 | 17 | 0.67 | 6.4 |  |  |
| CC(=O)N[C@H](CS(=O)(=O)c1cccc2ccccc12)C(=O)N[C@@H](Cc1ccccc1)[C@H](O)C(=O)N1CSC(C)(C)[C@H]1C(=O)NCc1ccccc1C | 400 |  |  | 97 | 16000 |  |  |  |  |  | 40 | 0.09 |  |
| Cc1ccccc1CNC(=O)[C@H]1N(C(=O)[C@@H](O)[C@H](Cc2ccccc2)NC(=O)[C@@H](CS(=O)(=O)c2ccc(Cl)cc2)NS(C)(=O)=O)CSC1(C)C |  |  |  | 95 |  |  |  |  |  |  |  | 0.11 |  |
| CC(=O)N[C@H](CSc1ccc2ccccc2c1)C(=O)N[C@@H](Cc1ccccc1)[C@H](O)C(=O)N1CSC(C)(C)[C@H]1C(=O)NCc1ccccc1C | 460 | 32 | 95 | 53 | 8300 | 0.42 | 17 | 14 | 65 | 7.2 | 18 |  |  |
| CC(=O)N[C@H](COCc1ccccc1)C(=O)N[C@@H](Cc1ccccc1)[C@H](O)C(=O)N1CSC(C)(C)[C@H]1C(=O)NCc1ccccc1C | > 1400 | 44 | 278 | 64 | > 30000 | 0.28 | 23 | 20 | 77 | 6.5 | 21 | 0.39 |  |
| CC(=O)N[C@H](CSCc1ccccc1)C(=O)N[C@@H](Cc1ccccc1)[C@H](O)C(=O)N1CSC(C)(C)[C@H]1C(=O)NCc1ccccc1C | 1000 | 21 | 96 | 81 | 15000 | 0.33 | 18 | 16 | 40 | 5.9 | 15 |  |  |
| COc1ccc(CSC[C@@H](NS(C)(=O)=O)C(=O)N[C@@H](Cc2ccccc2)[C@H](O)C(=O)N2CSC(C)(C)[C@H]2C(=O)NCc2ccccc2C)cc1 | 1100 | 23 | 94 | 77 | 10000 | 0.04 | 16 | 9.4 | 20 | 0.67 | 9.3 | 0.26 |  |
| CC(=O)N[C@H](CS(=O)(=O)c1ccc2ccccc2c1)C(=O)N[C@@H](Cc1ccccc1)[C@H](O)C(=O)N1CSC(C)(C)[C@H]1C(=O)NCc1ccccc1C | 570 |  |  | 96 | 16000 |  |  |  |  |  | 28 | 0.086 |  |
| Cc1ccccc1CNC(=O)[C@H]1N(C(=O)[C@@H](O)[C@H](Cc2ccccc2)NC(=O)[C@@H](COCc2ccccc2)NS(C)(=O)=O)CSC1(C)C | 850 | 92 | 90 | 59 | 17000 | 0.1 | 22 | 20 | 90 | 2.3 | 20 | 0.56 |  |
| CC(=O)N[C@H](CS(=O)(=O)c1ccc(F)cc1)C(=O)N[C@@H](Cc1ccccc1)[C@H](O)C(=O)N1CSC(C)(C)[C@H]1C(=O)NCc1ccccc1C | > 270 |  |  | 79 | > 28000 |  |  |  |  |  | 105 | 0.27 |  |
| Cc1ccccc1CNC(=O)[C@H]1N(C(=O)[C@@H](O)[C@H](Cc2ccccc2)NC(=O)[C@@H](CS(=O)(=O)c2ccc3ccccc3c2)NS(C)(=O)=O)CSC1(C)C | 230 |  |  | 98 | 19000 |  |  |  |  |  | 81 | 0.09 |  |
